Converted amounts (≈) assume the structure as drawn.
Tests used:
[1] = system: Escherichia coli; assay: In vitro antibacterial activity against Escherichia coli KC-14, Ec(K), (gram-negative); type: functional
Procedure, shortened: (§1)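 MIC by serial 2-fold agar dilution on Mueller–Hinton agar; inoculum about 10^6 CFU/mL; MIC taken as lowest concentration preventing visible growth after 18 h at 37 °C.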

[2] = system: Enterococcus faecalis; assay: In vitro antibacterial activity against Enterococcus faecalis IID 682,[…],(gram-positive); type: functional; procedure, shortened: as §1
[3] = system: Pseudomonas aeruginosa; assay: In vitro antibacterial activity against Pseudomonas aeruginosa IFO 3445,Pa(I),(gram-negative); type: functional; procedure, shortened: as §1
[4] = system: Klebsiella pneumoniae; assay: In vitro antibacterial activity against klebsiella pneumoniae B54,Kp,(gram-negative); type: functional
[5] = system: Staphylococcus aureus; assay: In vitro antibacterial activity against staphylococcus aureus IID 803,(gram-positive); type: functional; procedure, shortened: as §1
[6] = system: Staphylococcus epidermidis; assay: In vitro antibacterial activity against staphylococcus epidermidis IAM 1296, (gram-positive); type: functional; procedure, shortened: as §1
[7] = system: Pseudomonas aeruginosa; assay: In vitro antibacterial activity against Pseudomonas aeruginosa E-2,Pa(E),(gram-negative); type: functional; procedure, shortened: as §1
[8] = system: Staphylococcus aureus; assay: In vitro antibacterial activity against staphylococcus aureus FDA 209P JC-1,Sa(F)(gram-positive); type: functional; procedure, shortened: as §1
[9] = system: Escherichia coli; assay: In vitro antibacterial activity against Escherichia coli NIHJ JC-2,(gram-negative)
[10] = system: Escherichia coli; assay: In vitro antibacterial activity was measured against nalidixic acid resistant strain 1 from Escherichia coli KC-14; type: functional
Procedure, shortened: (§2)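 MIC by serial 2-fold agar dilution on Mueller–Hinton agar, inoculum about 10^6 CFU/mL. Plates were incubated 37 °C for 18 h. MIC was the lowest concentration preventing visible growth.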

[11] = system: Escherichia coli; assay: In vitro antibacterial activity was measured against nalidixic acid resistant strain 2 from Escherichia coli KC-14; type: functional; procedure, shortened: as §2
[12] = system: Escherichia coli; assay: In vitro antibacterial activity was measured against nalidixic acid resistant strain 3 from Escherichia coli KC-14; type: functional; procedure, shortened: as §2
[13] = system: Escherichia coli; assay: In vitro antibacterial activity was measured against nalidixic acid resistant strain 4 from Escherichia coli KC-14; type: functional; procedure, shortened: as §2
[14] = system: Escherichia coli; assay: In vitro antibacterial activity was measured against nalidixic acid resistant strain 5 from Escherichia coli KC-14; type: functional; procedure, shortened: as §2
[15] = system: Escherichia coli; assay: In vitro antibacterial activity was measured against nalidixic acid resistant strain 6 from Escherichia coli KC-14; type: functional; procedure, shortened: as §2
[16] = system: Escherichia coli; assay: In vitro antibacterial activity was measured against nalidixic acid resistant strain 7 from Escherichia coli KC-14; type: functional; procedure, shortened: as §2
[17] = system: Escherichia coli; assay: The effect on systematic infection in mice infected with Escherichia coli KC-14, administered perorally; type: functional
Procedure, shortened: (§3)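 Male ddY mice (20–22 g), five per group, received 0.5 mL bacterial dilution intraperitoneally at 35 or 500 times the 50% lethal dose. Compound was given orally 1 h postinfection, suspended in 0.5% sodium (carboxymethyl)cellulose or dissolved in sterile distilled water. Survival was scored after 1 week. Oral ED50 was reported with 95% confidence limits.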

[18] = system: Staphylococcus aureus; assay: The effect on systematic infection in mice infected with Staphylococcus aureus IID 803, administered perorally; type: functional; procedure, shortened: as §3
[19] = system: Pseudomonas aeruginosa; assay: The effect on systematic infection in mice infected with Pseudomonas aeruginosa E-2, administered perorally; type: functional
[20] = system: Pseudomonas aeruginosa; assay: The effect on systematic infection in mice infected with Pseudomonas aeruginosa, administered perorally; type: functional; procedure, shortened: as §3

| SMILES | MIC [1] [µg/mL] | MIC [2] [µg/mL] | MIC [3] [µg/mL] | MIC [4] [µg/mL] | MIC [5] [µg/mL] | MIC [6] [µg/mL] | MIC [7] [µg/mL] | MIC [8] [µg/mL] | MIC [9] [µg/mL] | MIC [10] [µg/mL] | MIC [11] [µg/mL] | MIC [12] [µg/mL] | MIC [13] [µg/mL] | MIC [14] [µg/mL] | MIC [15] [µg/mL] | MIC [16] [µg/mL] | ED50 [17] [mg/kg] | ED50 [18] [mg/kg] | ED50 [19] [mg/kg] | ED50 [20] [µg/mL] |
| --- | --- | --- | --- | --- | --- | --- | --- | --- | --- | --- | --- | --- | --- | --- | --- | --- | --- | --- | --- | --- |
| O=C(O)c1c(=O)c2cc(F)c(N3CCCC3)c3c2n2c(csc12)CO3 | 0.2 (≈ 0.555 µM) | 0.2 (≈ 0.555 µM) | 1.56 (≈ 4.33 µM) | 0.2 (≈ 0.555 µM) | 0.05 (≈ 0.139 µM) | 0.05 (≈ 0.139 µM) | 1.56 (≈ 4.33 µM) | 0.025 (≈ 0.0694 µM) | 0.2 (≈ 0.555 µM) | – | – | – | – | – | – | – | – | – | – | – |
| CN(C)c1c(F)cc2c(=O)c(C(=O)O)c3scc4n3c2c1OC4 | 0.39 (≈ 1.17 µM) | 0.78 (≈ 2.33 µM) | 1.56 (≈ 4.67 µM) | 0.2 (≈ 0.598 µM) | 0.1 (≈ 0.299 µM) | 0.1 (≈ 0.299 µM) | 6.25 (≈ 18.7 µM) | 0.2 (≈ 0.598 µM) | 0.39 (≈ 1.17 µM) | – | – | – | – | – | – | – | – | – | – | – |
| O=C(O)c1c(=O)c2cc(F)c(N3CCC(O)C3)c3c2n2c(csc12)CO3 (stereo not drawn) | 0.05 (≈ 0.133 µM) | 0.2 (≈ 0.531 µM) | 0.39 (≈ 1.04 µM) | 0.05 (≈ 0.133 µM) | 0.025 (≈ 0.0664 µM) | 0.2 (≈ 0.531 µM) | 0.39 (≈ 1.04 µM) | 0.025 (≈ 0.0664 µM) | 0.05 (≈ 0.133 µM) | > 3.13 | > 3.13 | 0.78 (≈ 2.07 µM) | 0.78 (≈ 2.07 µM) | 0.78 (≈ 2.07 µM) | 0.39 (≈ 1.04 µM) | 0.2 (≈ 0.531 µM) | – | – | – | – |
| CSc1c(F)cc2c(=O)c(C(=O)O)c3scc4n3c2c1OC4 | 0.2 (≈ 0.593 µM) | 3.13 (≈ 9.28 µM) | 1.56 (≈ 4.62 µM) | 0.39 (≈ 1.16 µM) | 0.1 (≈ 0.296 µM) | 0.2 (≈ 0.593 µM) | 3.13 (≈ 9.28 µM) | 0.2 (≈ 0.593 µM) | 0.39 (≈ 1.16 µM) | – | – | – | – | – | – | – | – | – | – | – |
| CCn1cc(C(=O)O)c(=O)c2ccc(C)nc21 [NALIDIXIC ACID] | – | – | – | – | – | – | – | – | – | > 1600 | > 1600 | 200 (≈ 861 µM) | 100 (≈ 431 µM) | 100 (≈ 431 µM) | 100 (≈ 431 µM) | 100 (≈ 431 µM) | – | – | – | – |
| O=C(O)c1c(=O)c2cc(F)c(N3CCOCC3)c3c2n2c(csc12)CO3 | 0.39 (≈ 1.04 µM) | 0.39 (≈ 1.04 µM) | 1.56 (≈ 4.14 µM) | 0.2 (≈ 0.531 µM) | 0.05 (≈ 0.133 µM) | 0.1 (≈ 0.266 µM) | 0.39 (≈ 1.04 µM) | 0.05 (≈ 0.133 µM) | 0.39 (≈ 1.04 µM) | – | – | – | – | – | – | – | – | – | – | – |
| NC1CCN(c2c(F)cc3c(=O)c(C(=O)O)c4scc5n4c3c2OC5)C1 (stereo not drawn) | 0.1 (≈ 0.266 µM) | 0.78 (≈ 2.08 µM) | 0.78 (≈ 2.08 µM) | 0.1 (≈ 0.266 µM) | 0.39 (≈ 1.04 µM) | 0.78 (≈ 2.08 µM) | 0.78 (≈ 2.08 µM) | 0.2 (≈ 0.533 µM) | 0.2 (≈ 0.533 µM) | – | – | – | – | – | – | – | – | – | – | – |
| CN1CCN(c2c(F)cc3c(=O)cc4scc5n4c3c2OC5)CC1 | > 100 | > 100 | > 100 | > 100 | > 100 | > 100 | > 100 | > 100 | > 100 | – | – | – | – | – | – | – | – | – | – | – |
| O=C(O)c1c(=O)c2cc(F)c(N3CCSCC3)c3c2n2c(csc12)CO3 | 0.39 (≈ 0.994 µM) | 3.13 (≈ 7.98 µM) | 6.25 (≈ 15.9 µM) | 0.39 (≈ 0.994 µM) | 0.05 (≈ 0.127 µM) | 0.1 (≈ 0.255 µM) | 3.13 (≈ 7.98 µM) | 0.05 (≈ 0.127 µM) | 0.39 (≈ 0.994 µM) | – | – | – | – | – | – | – | – | – | – | – |
| CN1CCN(c2c(F)cc3c(=O)c(C(=O)O)c4scc5n4c3c2OC5)CC1.Cl | 0.1 | 0.39 | 0.78 | 0.1 | 0.1 | 0.2 | 0.78 | 0.1 | 0.1 | 1.56 | 3.13 | 0.39 | 0.2 | 0.39 | 0.39 | 0.2 | 1.01 | 8.1 | 17.7 | – |
| CC1COc2c(N3CCNCC3)c(F)cc3c(=O)c(C(=O)O)cn1c23 (stereo not drawn) | 0.1 (≈ 0.288 µM) | 1.56 (≈ 4.49 µM) | 1.56 (≈ 4.49 µM) | 0.1 (≈ 0.288 µM) | 0.39 (≈ 1.12 µM) | 0.78 (≈ 2.25 µM) | 1.56 (≈ 4.49 µM) | 0.39 (≈ 1.12 µM) | 0.1 (≈ 0.288 µM) | 6.25 (≈ 18 µM) | 6.25 (≈ 18 µM) | 0.78 (≈ 2.25 µM) | 0.39 (≈ 1.12 µM) | 0.78 (≈ 2.25 µM) | 0.78 (≈ 2.25 µM) | 0.39 (≈ 1.12 µM) | 1.1 | 11.5 | – | 22.9 (≈ 65.9 µM) |
| O=C1CN(c2c(F)cc3c(=O)c(C(=O)O)c4scc5n4c3c2OC5)CCN1 | 1.56 (≈ 4.01 µM) | 3.13 (≈ 8.04 µM) | 6.25 (≈ 16.1 µM) | 1.56 (≈ 4.01 µM) | 1.56 (≈ 4.01 µM) | 12.5 (≈ 32.1 µM) | 6.25 (≈ 16.1 µM) | 3.13 (≈ 8.04 µM) | 1.56 (≈ 4.01 µM) | – | – | – | – | – | – | – | – | – | – | – |

From ChEMBL document CHEMBL1126175, “Synthesis and antibacterial activity of new tetracyclic quinolone antibacterials” (J Med Chem, 1992)
